Source: ChEMBL document CHEMBL5385911, “Exploring the Dispersion and Electrostatic Components in Arene-Arene Interactions between Ligands and G4 DNA to Develop G4-Ligands” (J Med Chem, 2024)
Converted amounts (≈) assume the structure as drawn. The source made the active and inactive calls. No cut-off for these calls is given here.

Columns and labels:
Quadruplex DNA [1] = assay: Stabilization of fluorescently labelled G4-quadruplex c-KIT2 DNA (unknown origin) assessed as increase in thermal stability of DNA structure at 5 uM by FRET melting assay; format: nucleic-acid assay
Outline: (§1)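 0.2 μM FAM/TAMRA dual-labelled oligonucleotide, prefolded in 10 mM lithium cacodylate pH 7.4, 10 mM KCl, 90 mM LiCl (95 °C 10 min, then ≥1 h cold). Ligand added and sample heated from 10 to 95 °C; donor emission at 516 nm (excitation 492 nm) normalized. Tm taken at 0.5 normalized emission; ΔTm is Tm with ligand minus Tm without ligand. Duplicate wells.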

Quadruplex DNA [2] = assay: Binding affinity to c-Myc G4-quadruplex Pu22 DNA (unknown origin) at 0.7 equivalent by NMR titration analysis; format: nucleic-acid assay; details: dose 0.7 equiv
Outline: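 Pu22 folded at 100 μM in 10 mM potassium phosphate pH 7.4, 35 mM KCl (95 °C 10 min, cooled overnight). 10% D2O added, giving 90 μM DNA. Compound added stepwise in increasing equivalents. 1D 1H spectra with excitation sculpting, 256 scans, 298 K, 850 MHz.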

Quadruplex DNA [3] = assay: Stabilization of fluorescently labelled c-Myc G4-quadruplex Pu22 DNA (unknown origin) assessed as increase in thermal stability of DNA structure at 5 uM in presence of double stranded competitor DNA ds26 by FRET melting assay; format: nucleic-acid assay
Outline: (§2)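 Competition melting: 0.2 μM labelled Pu22 in 10 mM lithium cacodylate pH 7.4, 2 mM KCl, 98 mM LiCl, with ligand plus 0–100 equivalents of ds26 duplex competitor. Heated 10–95 °C; FAM emission normalized. Tm taken at 0.5 normalized emission; ΔTm is Tm with ligand minus Tm without ligand. SD of at least six independent experiments.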

Quadruplex DNA [4] = assay: Binding affinity to c-Myc G4-quadruplex Pu22 DNA (unknown origin) assessed as change in entropy by isothermal titration calorimetry; format: nucleic-acid assay
Outline: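 Reverse titration: cell holds 20 μM ligand, syringe 120 μM prefolded G4 DNA, 20 injections in 10 mM potassium phosphate, 100 mM KCl, pH 7.4, at 19 °C. First injection 0.5 μL, then 2 μL, 120 s spacing, 1000 rpm, high-feedback mode. Data fitted to one-site binding model.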

Quadruplex DNA [5] = assay: Stabilization of G4-quadruplex PEPu24T DNA (unknown origin) assessed as inhibition of Taq DNA polymerase activity by measuring reduction in full length DNA product at 1.2 uM pretreated for 10 mins followed by incubation with dNTPs for 15 mins by PAGE analysis; format: nucleic-acid assay; details: time 25.0 min
Outline: (§3)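 Template made by annealing TET-labelled 25 nt primer (1 μM final) to PEPu24T (1.25 μM final) in 100 mM KCl. Reaction: 40 nM template, Taq buffer pH 8.8 with 50 mM KCl, 25 mM MgCl2, 0.05 U Taq. Compound preincubated on ice 10 min; dNTPs (100 μM) added, 37 °C 15 min. Denaturing 12% urea/formamide PAGE; full-length product expressed as % of no-compound sample; SD of ≥2 independent experiments.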

[6] = Solubility of the compound at pH 7.4; format: physicochemical; details: buffer
Quadruplex DNA [7] = assay: Stabilization of G4-quadruplex DNA in human HeLa cells assessed as increase in BG4-positive cell nuclei at 20 uM incubated for 24 hrs by immunofluorescence microscopy; format: functional, cell-based
Outline: (§4)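 HeLa cells (60,000 on coverslips) treated 24 h. Cells fixed in 2% paraformaldehyde, permeabilized in 0.1% Triton X-100, blocked in 2% milk. Stained with BG4–FLAG (1/3000), rabbit anti-FLAG, then Alexa594 anti-rabbit, each 1 h at 37 °C; nuclei stained with DAPI. BG4 foci per nucleus counted, 90–166 cells per condition. Welch-corrected t tests on ln-transformed data; mean ± 2SD shown.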

Quadruplex DNA [8] = assay: Stabilization of fluorescently labelled G4-quadruplex Tba DNA (unknown origin) assessed as increase in thermal stability of DNA structure at 5 uM by FRET melting assay; format: nucleic-acid assay; outline: as §1
Quadruplex DNA [9] = assay: Stabilization of fluorescently labelled G4-quadruplex 21G DNA (unknown origin) assessed as increase in thermal stability of DNA structure at 5 uM by FRET melting assay; format: nucleic-acid assay; outline: as §1
Quadruplex DNA [10] = assay: Stabilization of fluorescently labelled G4-quadruplex 25Ceb DNA (unknown origin) assessed as increase in thermal stability of DNA structure at 5 uM by FRET melting assay; format: nucleic-acid assay; outline: as §1
dsDNA = assay: Binding affinity to 5'-Cy5-labelled double stranded DNA ds26 (unknown origin) by microscale thermophoresis analysis; format: nucleic-acid assay
Outline: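 Cy5-labelled DNA held at 25 nM, folded in 10 mM phosphate, 100 mM KCl, pH 7.4 (95 °C 5 min, cooled to room temperature). Ligand in 16 1:3 dilutions in 10 mM phosphate pH 7.4, 100 mM KCl, 0.05% Tween20. Capillary fluorescence read at 20% LED power; change in fluorescence versus ligand concentration fitted by nonlinear equation for binding constant.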

Quadruplex DNA [11] = assay: Stabilization of fluorescently labelled G4-quadruplex Bom17 DNA (unknown origin) assessed as increase in thermal stability of DNA structure at 5 uM by FRET melting assay; format: nucleic-acid assay; outline: as §1
Quadruplex DNA [12] = assay: Stabilization of fluorescently labelled G4-quadruplex Bcl2 DNA (unknown origin) assessed as increase in thermal stability of DNA structure at 5 uM by FRET melting assay; format: nucleic-acid assay; outline: as §1
[13] = Stabilization of double stranded PEPu24T mut DNA (unknown origin) assessed as inhibition of Taq DNA polymerase activity by measuring reduction in full length DNA product at 6 uM pretreated for 10 mins followed by incubation with dNTPs for 15 mins by PAGE analysis; details: time 25.0 min
Outline: (§5)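 Non-G4 control template: TET-labelled 25 nt primer (1 μM final) annealed to mutated PEPu24T mut (1.25 μM final) in 100 mM KCl. 40 nM template, Taq buffer pH 8.8, 25 mM MgCl2, 0.05 U Taq. Compound on ice 10 min, then 100 μM dNTPs at 37 °C 15 min. Denaturing PAGE; full-length product as % of no-compound sample.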

THP-1 = assay: Cytotoxicity against human THP-1 cells assessed as reduction in cell viability at <50 uM; format: toxicity, cell-based; details: thp-1, 50 µM
Quadruplex DNA [14] = assay: Stabilization of G4-quadruplex PEPu24T DNA (unknown origin) assessed as inhibition of Taq DNA polymerase activity by measuring reduction in full length DNA product at 0.048 to 6 uM pretreated for 10 mins followed by incubation with dNTPs for 15 mins by PAGE analysis; format: nucleic-acid assay; details: dose 0.048-6 µM, time 25.0 min; outline: as §3
Quadruplex DNA [15] = assay: Stabilization of fluorescently labelled c-Myc G4-quadruplex Pu22 DNA (unknown origin) assessed as increase in thermal stability of DNA structure at 5 to 40 equiv. by FRET melting assay; format: nucleic-acid assay; details: dose 5-40 equiv
Outline: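 Pu22 (FAM/TAMRA, 0.2 μM), folded in 10 mM lithium cacodylate pH 7.4, 2 mM KCl, 98 mM LiCl. Ligand at 5, 10, 25 or 40 equivalents. Heated 10–95 °C; donor emission at 516 nm (excitation 492 nm) normalized. Tm taken at 0.5 normalized emission; ΔTm is Tm with ligand minus Tm without ligand. Duplicate wells.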

Quadruplex DNA [16] = assay: Stabilization of 5'-FAM and 3'-TAMRA labelled c-Myc G4-quadruplex Pu24T DNA (unknown origin) assessed as increase in thermal stability of DNA structure at 5 to 40 equiv. by FRET melting assay; details: dose 5-40 equiv
Quadruplex DNA [17] = assay: Stabilization of G4-quadruplex PEPu24T DNA (unknown origin) assessed as inhibition of Taq DNA polymerase activity by measuring full length DNA product at 0.24 uM pretreated for 10 mins followed by incubation with dNTPs for 15 mins by PAGE analysis; format: nucleic-acid assay; set-up: scale not given: the % may be the effect or the level left; details: time 25.0 min; outline: as §3
Quadruplex DNA [18] = assay: Stabilization of fluorescently labelled G4-quadruplex Bcl2 DNA (unknown origin) assessed as increase in thermal stability of DNA structure at 2 uM by FRET melting assay; format: nucleic-acid assay; outline: as §1
Quadruplex DNA [19] = assay: Stabilization of fluorescently labelled G4-quadruplex c-KIT2 DNA (unknown origin) assessed as increase in thermal stability of DNA structure at 2 uM by FRET melting assay; format: nucleic-acid assay; outline: as §1
Quadruplex DNA [20] = assay: Stabilization of fluorescently labelled c-Myc G4-quadruplex Pu22 DNA (unknown origin) assessed as increase in thermal stability of DNA structure at 2 uM in presence of double stranded competitor DNA ds26 by FRET melting assay; format: nucleic-acid assay; outline: as §2
[21] = Stabilization of double stranded PEPu24T mut DNA (unknown origin) assessed as inhibition of Taq DNA polymerase activity by measuring reduction in full length DNA product at >4 uM pretreated for 10 mins followed by incubation with dNTPs for 15 mins by PAGE analysis; details: time 25.0 min; outline: as §5
Quadruplex DNA [22] = assay: Stabilization of G4-quadruplex PEPu24T DNA (unknown origin) assessed as inhibition of Taq DNA polymerase activity by measuring reduction in full length DNA product at 0.048 uM pretreated for 10 mins followed by incubation with dNTPs for 15 mins by PAGE analysis; format: nucleic-acid assay; details: time 25.0 min; outline: as §3
Quadruplex DNA [23] = assay: Stabilization of fluorescently labelled G4-quadruplex Bom17 DNA (unknown origin) assessed as increase in thermal stability of DNA structure at 2 uM by FRET melting assay; format: nucleic-acid assay; outline: as §1
Quadruplex DNA [24] = assay: Stabilization of fluorescently labelled G4-quadruplex Tba DNA (unknown origin) assessed as increase in thermal stability of DNA structure at 2 uM by FRET melting assay; format: nucleic-acid assay; outline: as §1
Quadruplex DNA [25] = assay: Stabilization of fluorescently labelled G4-quadruplex 25Ceb DNA (unknown origin) assessed as increase in thermal stability of DNA structure at 2 uM by FRET melting assay; format: nucleic-acid assay; outline: as §1
Quadruplex DNA [26] = assay: Stabilization of G4-quadruplex PEPu24T DNA (unknown origin) assessed as inhibition of Taq DNA polymerase activity by measuring reduction in full length DNA product at 0.24 uM pretreated for 10 mins followed by incubation with dNTPs for 15 mins by PAGE analysis; format: nucleic-acid assay; details: time 25.0 min; outline: as §3
Quadruplex DNA [27] = assay: Stabilization of G4-quadruplex DNA in human HeLa cells assessed as increase in BG4-positive cell nuclei at 1 to 2 uM incubated for 24 hrs by immunofluorescence microscopy; format: functional, cell-based; details: dose 1-2 µM; outline: as §4
Quadruplex DNA [28] = assay: Stabilization of fluorescently labelled G4-quadruplex 21G DNA (unknown origin) assessed as increase in thermal stability of DNA structure at 2 uM by FRET melting assay; format: nucleic-acid assay; outline: as §1

SMILES: Cc1cc(C)c2nc(Nc3nc(C)cc(C)n3)nc(C)c2c1
- Activity (Quadruplex DNA [1]): Active
- Activity (Quadruplex DNA [2]): Active
- Activity (Quadruplex DNA [3]): Active
- -TdeltaS (Quadruplex DNA [4]): 3.2 kcal/mol
- inhibition (Quadruplex DNA [5]): 50%
- solubility [6]: 134 µM (≈ 39.3 µg/mL)
- Activity (Quadruplex DNA [7]): Active
- Activity (Quadruplex DNA [8]): inactive
- Activity (Quadruplex DNA [9]): Active
- Activity (Quadruplex DNA [10]): Active
- Activity (dsDNA): inactive
- Activity (Quadruplex DNA [11]): Active
- Activity (Quadruplex DNA [12]): Active
- Activity [13]: inactive
- Activity (THP-1): Non-Toxic

SMILES: Cc1cc(C)nc(Nc2nc(C)c3ccccc3n2)n1
- solubility [6]: 134 µM (≈ 35.6 µg/mL)
- Activity [13]: inactive

SMILES: COc1ccc2nc(Nc3nc(C)cc(C)n3)nc(C)c2c1
- solubility [6]: 134 µM (≈ 39.6 µg/mL)
- Activity [13]: inactive

SMILES: Cc1cc(NCCCN(C)C)nc(Nc2nc3ccccc3nc2C)n1
- Activity (Quadruplex DNA [14]): Active
- Activity (Quadruplex DNA [15]): Active
- Activity (Quadruplex DNA [16]): Active
- Activity [13]: inactive

SMILES: Cc1cc(NCCCN(C)C)nc(Nc2ncc3ccccc3n2)n1
- solubility [6]: 858 µM (≈ 290 µg/mL)
- Activity (Quadruplex DNA [16]): Active
- Activity (Quadruplex DNA [17]): 65%
- Activity [13]: inactive

SMILES: Cc1ccc2nc(Nc3nc(C)cc(C)n3)nc(C)c2c1
- solubility [6]: 134 µM (≈ 37.4 µg/mL)
- Activity [13]: inactive

SMILES: Cc1cc(C)c2nc(Nc3nc(C)cc(NCCCN(C)C)n3)nc(C)c2c1
- Activity (Quadruplex DNA [18]): Active
- Activity (Quadruplex DNA [2]): Active
- Activity (Quadruplex DNA [19]): Active
- -TdeltaS (Quadruplex DNA [4]): 1.85 kcal/mol
- solubility [6]: 858 µM (≈ 326 µg/mL)
- Activity (Quadruplex DNA [20]): Active
- Activity [21]: Active
- inhibition (Quadruplex DNA [22]): 50%
- Activity (Quadruplex DNA [16]): Active
- Activity (Quadruplex DNA [23]): Active
- Activity (Quadruplex DNA [24]): inactive
- Activity (Quadruplex DNA [25]): Active
- inhibition (Quadruplex DNA [26]): 100%
- Activity (Quadruplex DNA [27]): Active
- Activity (dsDNA): inactive
- Activity (Quadruplex DNA [28]): Active
